Data as given in ChEMBL document CHEMBL1914282 (J Med Chem, 2011).
The source made the active and inactive calls. No cut-off for these calls is given here.

Legend:
[1] = biological target: T1, G-protein coupled receptor 35 (Homo sapiens, UniProt Q9HC97); test: Agonist activity at GPR35 in human U20S cells expressing beta-lactamase and GPR35-GA14-VP16 transcription factor fusion protein assessed as transcriptional activation after 5 hrs by tango beta-arrestin translocation reporter assay; assay type: functional, cell-based, U2OS
T1 sequence (Q9HC97 whole entry, the tested form may be a part): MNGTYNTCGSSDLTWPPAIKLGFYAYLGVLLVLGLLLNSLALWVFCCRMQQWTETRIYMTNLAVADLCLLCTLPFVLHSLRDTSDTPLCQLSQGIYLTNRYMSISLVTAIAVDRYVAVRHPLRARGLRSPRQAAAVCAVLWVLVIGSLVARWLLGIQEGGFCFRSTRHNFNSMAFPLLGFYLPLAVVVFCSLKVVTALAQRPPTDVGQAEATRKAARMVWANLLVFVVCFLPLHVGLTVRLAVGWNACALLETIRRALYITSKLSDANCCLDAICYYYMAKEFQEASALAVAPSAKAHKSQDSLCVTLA
How it was run: (§1)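 Tango GPR35-bla U2OS cells, which express GPR35–TEV site–Gal4-VP16 and β-arrestin/TEV protease, seeded at 10000 cells/well and cultured overnight. Ligand stimulation for 5 h at 37 °C/5% CO2, then 2 h with LiveBLAzer FRET B/G substrate.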

[2] = biological target: T1, G-protein coupled receptor 35; test: Agonist activity at GPR35 in human HT-29 cells after 1 hr by dynamic mass redistribution assay in presence of GPR35 antagonist SPB05142; assay type: functional, cell-based
[3] = biological target: T1, G-protein coupled receptor 35; test: Agonist activity at GPR35 in human HT-29 cells after 1 hr by dynamic mass redistribution assay in presence of 64 uM GPR35 antagonist SPB05142; assay type: functional, cell-based
[4] = biological target: T1, G-protein coupled receptor 35; test: Agonist activity at GPR35 in human U20S cells expressing beta-lactamase and GPR35-GA14-VP16 transcription factor fusion protein assessed as transcriptional activation after 5 hrs by tango beta-arrestin translocation reporter assay relative to zaprinast; assay type: functional, cell-based; conditions: U2OS
How it was run: as §1, with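 “substrate. Coumarin:fluorescein ratio read as reporter response, doses up to 128 μM, n = 4.” for “substrate.”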

[5] = biological target: T1, G-protein coupled receptor 35; test: Agonist activity at GPR35 in human HT-29 cells assessed as desensitization of 1 uM zaprinast-induced DMR after 1 hr by dynamic mass redistribution assay; assay type: functional, cell-based
[6] = biological target: T1, G-protein coupled receptor 35; test: Agonist activity at GPR35 in human HT-29 cells after 1 hr by dynamic mass redistribution assay relative to zaprinast; assay type: functional, cell-based; set-up: concentration or dose not given beside the values
How it was run: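 HT-29 monolayer grown overnight on resonant waveguide grating biosensor plates. Cells washed twice, held in HBSS (20 mM Hepes, pH 7.1) for 1 h at 26 °C, then a 2 min baseline taken before compound addition. Response recorded as resonant wavelength shift (pm) over 1 h. […] Compounds diluted from 10 mM DMSO stocks.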

[7] = biological target: T1, G-protein coupled receptor 35; test: Agonist activity at GPR35 in human HT-29 cells after 1 hr by dynamic mass redistribution assay; assay type: functional, cell-based
How it was run: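 HT-29 monolayer grown overnight on resonant waveguide grating biosensor plates. Cells washed twice, held in HBSS (20 mM Hepes, pH 7.1) for 1 h at 26 °C, then a 2 min baseline taken before compound addition. Response recorded as resonant wavelength shift (pm) over 1 h. Compounds diluted from 10 mM DMSO stocks.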

[8] = biological target: T1, G-protein coupled receptor 35; test: Agonist activity at GPR35 in human U20S cells expressing beta-lactamase and GPR35-GA14-VP16 transcription factor fusion protein assessed as transcriptional activation up to 128 uM after 5 hrs by tango beta-arrestin translocation reporter assay; assay type: functional, cell-based; conditions: U2OS
How it was run: as §1, with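 “substrate. Coumarin:fluorescein ratio read as reporter response, doses up to 128 μM, n = 4.” for “substrate.”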

[9] = test system: HT-29; test: Induction of dynamic mass redistribution in human HT-29 cells transfected with receptor-targeting iRNA-based shRNA for GPR35 knock out at 10 uM; assay type: functional, cell-based
How it was run: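 HT-29 seeded on biosensor plates at 5000 cells/well, 24 h at 37 °C. Transiently transfected with GFP-tagged shRNA plasmids against human GPR35, or control plasmid, at 0.05 μg DNA per well. Medium changed on day 3. About 48 h post-transfection, DMR agonist assay run with compounds at 10 μM, four replicates.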

[10] = biological target: T1, G-protein coupled receptor 35; test: Agonist activity at GPR35 in human HT-29 cells assessed as receptor internalization at 1 uM after 1 hr by fluorescence imaging; assay type: functional, cell-based
How it was run: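 HT-29 seeded in chamber slides at 10000 cells/well and grown 24 h at 37 °C. Cells exposed to compound or DMSO for 1 h at 37 °C, fixed in 4% formaldehyde, then blocked and permeabilized. Stained with anti-GPR35 (intracellular domain, 1:500, 24 h), then a fluorescent secondary antibody (1:500, 1 h, room temperature). GPR35 location assessed by confocal imaging.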

Row | Structure (SMILES) | EC50 [7] [µM] | EC50 ([1]; u2os) | Activity [8] | Activity [10] | EC50 ([1]; read-out: EC50) [µM] | Activity [2] | Activity [3] | Activity [4] | IC50 [5] [µM] | Activity [6] [%] | Activity [9]
1 | CC1=C(C#N)C(=C(C#N)C#N)OC1(c1ccccc1)C(F)(F)F (configuration not stated) | 3.5 |  |  |  | > 50 | inactive | inactive | 14% | 1.94 | 99 | 
2 | CCCCCCc1c(C(=O)O)sc2ccsc12 | 3.44 |  |  |  | > 50 | Active | Active | 20% | 1.49 | 99 | 
3 | CC1=C(C#N)C(=C(C#N)C#N)OC12c1ccccc1-c1ccccc12 | 6.6 |  | inactive |  |  | inactive | inactive |  | 21.6 | 90 | 
4 | CC1=C(C#N)C(=C(C#N)C#N)OC1(C)c1ccc(F)cc1F (configuration not stated) | 53.9 | Not Active |  |  |  |  |  |  | 48.9 |  | 
5 | CC1=C(C#N)C(=C(C#N)C#N)OC12CCCCC2 | 45.9 |  |  |  | > 50 | Active | Active | Active | 16.4 | 106 | 
6 | Cc1csc2c1sc1cc(C(=O)O)sc12 | 6 |  |  |  | > 50 | Active | Active | 19% | 6.07 | 118 | inactive
7 | CCCCCCCCCCCCCCCc1c(C(=O)O)sc2c(Br)csc12 | 4.56 | Not Active |  |  |  |  |  |  | 5.92 |  | 
8 | CCCCCCCCCCCCCc1c(C(=O)O)sc2c(Br)csc12 | 2.31 | Not Active | inactive |  |  | inactive | inactive | inactive | 1.87 | 77 | 
9 | CCCCCCCCCCCc1c(C(=O)O)sc2c(Br)csc12 | 1.89 |  |  |  | 22.7 | inactive | inactive | 55% | 0.57 | 87 | 
10 | CC1=C(C#N)C(=C(C#N)C#N)OC1(C)c1ccc(Cl)c(Cl)c1 (configuration not stated) | 0.032 |  |  |  | 10.2 | inactive | inactive | 29% | 0.06 | 97 | inactive
11 | CC1=C(C#N)C(=C(C#N)C#N)OC1(C)C | 17.1 |  |  |  | > 50 | inactive | inactive | Active | 12.1 | 87 | inactive
12 | CCCCCCCCc1c(C(=O)O)sc2c(Br)csc12 | 1.46 |  |  |  | > 50 | inactive | inactive | 8% | 1.05 | 103 | 
13 | CCCCCCc1csc2cc(C(=O)O)sc12 | 9.4 |  |  |  | > 50 | inactive | inactive | 9% | 4.69 | 103 | 
14 | CCCOc1ccccc1-c1nc2[nH]nnc2c(=O)[nH]1 |  |  |  |  |  |  |  |  |  |  | inactive

Further lines, with some results ahead:

Row | EC50 [7] [µM] | EC50 ([1]; u2os) | Activity [8] | Activity [10] | Structure (SMILES) | EC50 ([1]; read-out: EC50) [µM] | Activity [2] | Activity [3] | Activity [4] | IC50 [5] [µM] | Activity [6] [%] | Activity [9]
15 | 15.3 | Not Active |  |  | CCCCc1ccc(C2(C)OC(=C(C#N)C#N)C(C#N)=C2C)cc1 (configuration not stated) |  |  |  |  | 6.4 |  | 
16 | 11.1 |  | inactive |  | CC1=C(C#N)C(=C(C#N)C#N)OC1(C)c1ccc(Cl)c(Cl)c1Cl (configuration not stated) |  | Active | Active |  | 10.3 | 90 | 
17 | 0.064 |  |  | Active | Cc1c(C(=O)O)sc2c(Br)csc12 | 15 | inactive | inactive | 104% | 0.11 | 105 | inactive
18 |  | Not Active |  |  | CCOC(=O)c1sc2c(Br)csc2c1C |  |  |  |  |  |  | 
19 | 42.4 | Not Active |  |  | O=C(O)c1cc2sccc2s1 |  |  |  |  | 57 |  | 
20 | 3.35 | Not Active |  |  | CC1=C(C#N)C(=C(C#N)C#N)OC1(C)c1c(F)c(F)c(F)c(F)c1F (configuration not stated) |  |  |  |  | 4.48 |  | 
